Experimental data as given in PubChem BioAssay AID624179 (Johns Hopkins Ion Channel Center, 2012).

What follows are compounds tested on HEK293 M3R/RGS4, carbachol calcium flux, Fluo4 (assay: potency of compounds enhancing RGS4 activity – cell-based, HEK293 M3R/RGS4, calcium flux, SAR compounds, SAR follow-up (AID 624179)).
How it was run: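 System: HEK293 M3R cells with induced RGS4 | Buffer or medium: HBSS-HEPES assay buffer, pH 7.4 | Signal: Fluo-4 calcium fluorescence | Reagent: Carbachol at EC20 as calcium-mobilizing stimulus | Incubation: 20 min compound pre-incubation at room temperature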

| Structure (SMILES) | EC50 |
| --- | --- |
| Cc1ccc(S(=O)(=O)c2ccc(Oc3cccc(C)c3)cc2)cc1 | 2.76 µM |
| O=C(CNc1ccccc1)c1ccc([N+](=O)[O-])cc1 | 6.26 µM |
| CN(Cc1ccc(F)cc1)C(=O)C(c1ccccc1)c1ccccc1 | 2.2 µM |
| O=C(Nc1ccccc1N1CCN(C(=O)c2ccccc2)CC1)c1ccc(Cl)o1 | 4.63 µM |
| S=c1[nH]nc(-c2ccc(Cl)cc2)n1CC1CCCO1 (stereo not drawn) | 5.6 µM |
| CCn1cc(CN2CCC(n3nccc3NC(=O)c3ccc(OC)cc3)CC2)cn1 | 2.98 µM |
| CC(C)Cn1c(-c2ccc(F)cc2)n[nH]c1=S | 3.16 µM |
| COC(=O)C1CCCN(C(=O)c2cc(-c3ccc(C)cc3)nc3ccccc23)C1 (stereo not drawn) | 4.67 µM |
| COC(=O)c1cccc(Nc2nc(-c3cccnc3)nc3ccccc23)c1 | 2.05 µM |
| O=C(CNC1CCCCCC1)Nc1ccc(S(=O)(=O)NC2CC2)cc1 | 5.86 µM |
| Cc1ccc(NC(=O)c2cc(-c3cccs3)nc3ccccc23)nc1 | 3.48 µM |
| CCCCn1c(-c2csc(CCC)c2)n[nH]c1=S | 2.24 µM |
| CCN1CCCC1CNCc1ccccc1OCc1ccc(F)cc1 (stereo not drawn) | 7.17 µM |
